Results on 2 compounds are retold here after ChEMBL document CHEMBL4219255, “Targeting Transient Receptor Potential Vanilloid 1 (TRPV1) Channel Softly: The Discovery of Passerini Adducts as a Topical Treatment for Inflammatory Skin Disorders” (J Med Chem, 2018).

Data set [1] concerns the target T1, Transient receptor potential cation channel subfamily V member 1 (Homo sapiens, UniProt Q8NER1). The data set is described as follows: Agonist activity at TRPV1 (unknown origin) expressed in human SH-SY5Y cells assessed as increase in calcium influx at 1 uM after 25 mins by Fluo-4 NW dye-based fluorescence assay relative to capsaicin.
Data set [2] in a line: Drug metabolism in human liver microsomes assessed as sulfate conjugate formation at 50 uM in presence of UDPGA after 60 mins by LC-ESI-MS analysis. To be noted: 1 h. The format is ADME, microsome. A general note: Microsomes from liver hold many membrane-bound enzymes, among them those of drug oxidation.
For data set [3], the target named is T2, Cocaine esterase (CE2) (Homo sapiens, UniProt O00748).
T2 sequence (O00748 whole entry): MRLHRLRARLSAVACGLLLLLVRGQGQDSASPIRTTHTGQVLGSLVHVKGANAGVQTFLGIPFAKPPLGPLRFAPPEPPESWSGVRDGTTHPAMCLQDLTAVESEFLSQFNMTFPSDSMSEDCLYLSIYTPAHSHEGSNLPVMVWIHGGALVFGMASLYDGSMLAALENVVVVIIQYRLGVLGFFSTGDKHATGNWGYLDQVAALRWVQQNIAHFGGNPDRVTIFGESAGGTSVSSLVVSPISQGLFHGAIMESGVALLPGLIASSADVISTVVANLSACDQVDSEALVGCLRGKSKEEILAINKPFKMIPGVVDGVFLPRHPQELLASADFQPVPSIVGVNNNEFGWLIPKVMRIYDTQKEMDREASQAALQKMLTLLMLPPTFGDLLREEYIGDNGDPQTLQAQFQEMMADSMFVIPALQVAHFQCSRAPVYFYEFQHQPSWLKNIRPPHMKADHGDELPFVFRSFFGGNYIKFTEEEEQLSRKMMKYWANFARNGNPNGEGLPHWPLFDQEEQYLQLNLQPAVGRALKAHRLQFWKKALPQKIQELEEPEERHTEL
Kind of data set: Drug metabolism assessed as recombinant human CE2-mediated compound hydrolysis by measuring compound half life at 50 uM up to 30 mins by LC-UV analysis. The format is ADME. The method in brief:
(§1)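 Recombinant human carboxylesterase isoforms 1 and 2 were each incubated with the test ester. Hydrolysis was followed by HPLC-UV, tracking the disappearance of the substrate over incubation time relative to the initial amount. Chromatograms were also checked for peaks of the expected hydrolysis metabolites.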

The target in data set [4] is T1, Transient receptor potential cation channel subfamily V member 1. Kind of data set: Agonist activity at TRPV1 (unknown origin) expressed in human SH-SY5Y cells assessed as increase in calcium influx after 25 mins by Fluo-4 NW dye-based fluorescence assay. Type of data set: cell-based.
Data set [5] is described as follows: Drug metabolism in human liver S9 fraction assessed as residual substrate levels at 50 uM up to 60 mins by HPLC-UV analysis. To be noted: read-out: Stability. Type of data set: ADME, subcellular.
A short description of data set [6]: Drug metabolism in human keratinocytes assessed as residual substrate levels at 50 uM up to 120 mins by HPLC-UV analysis. The format is ADME, cell-based, Keratinocyte. Conditions: read-out: Stability.
Data set [7] concerns the target T3, Cocaine esterase (Homo sapiens, UniProt O00748).
T3 sequence (O00748 whole entry): T2 sequence (O00748 whole entry)
Kind of data set: Drug metabolism assessed as recombinant human CE2-mediated compound hydrolysis by measuring rate constant at 50 uM up to 30 mins by LC-UV analysis. The format is ADME. To be noted: 0.5 h. Summed up:
as §1

Data set [8] in a line: Drug metabolism in human HaCaT cells assessed as residual substrate levels at 25 uM up to 240 mins by HPLC-UV analysis. Type of data set: ADME, cell-based. Conditions: read-out: Stability.
Data set [9] can be described thus: Drug metabolism in human liver cytosol assessed as glucuronide metabolite formation at 50 uM in presence of UDPGA after 60 mins by LC-ESI-MS analysis. The format is ADME, subcellular. Conditions: 1 h.
The target in data set [10] is T4, Liver carboxylesterase 1 (CE1) (Homo sapiens, UniProt P23141).
T4 sequence (P23141 whole entry): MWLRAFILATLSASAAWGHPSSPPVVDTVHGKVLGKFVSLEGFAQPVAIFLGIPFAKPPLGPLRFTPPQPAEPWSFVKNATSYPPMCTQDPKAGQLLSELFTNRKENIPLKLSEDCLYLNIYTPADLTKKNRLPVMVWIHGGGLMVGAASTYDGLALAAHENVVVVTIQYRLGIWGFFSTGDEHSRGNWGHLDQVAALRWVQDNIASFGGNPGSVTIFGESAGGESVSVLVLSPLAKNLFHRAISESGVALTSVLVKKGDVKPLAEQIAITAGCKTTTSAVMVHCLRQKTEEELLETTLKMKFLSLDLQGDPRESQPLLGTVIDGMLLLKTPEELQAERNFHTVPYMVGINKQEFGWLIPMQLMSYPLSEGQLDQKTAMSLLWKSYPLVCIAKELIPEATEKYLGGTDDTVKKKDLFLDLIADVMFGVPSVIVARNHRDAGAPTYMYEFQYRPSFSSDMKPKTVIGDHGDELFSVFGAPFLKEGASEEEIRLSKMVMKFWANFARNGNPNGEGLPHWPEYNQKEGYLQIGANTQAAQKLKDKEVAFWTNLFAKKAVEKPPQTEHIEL
The data set is described as follows: Drug metabolism assessed as recombinant human CE1-mediated compound hydrolysis by measuring compound half life at 50 uM up to 30 mins by LC-UV analysis. Type of data set: ADME. The method in brief: as §1

Data set [11] in a line: Drug metabolism in human plasma assessed as residual substrate levels at 100 uM up to 20 mins by HPLC-UV analysis. Type of data set: ADME, cell-free. Conditions: read-out: Stability.
Data set [12] addresses T5, Liver carboxylesterase 1 (Homo sapiens, UniProt P23141).
T5 sequence (P23141 whole entry): T4 sequence (P23141 whole entry)
Kind of data set: Drug metabolism assessed as recombinant human CE1-mediated compound hydrolysis by measuring rate constant at 50 uM up to 30 mins by LC-UV analysis. The format is ADME. Conditions: 0.5 h. Summed up:
as §1

The nature of data set [13]: Drug metabolism in human liver microsomes assessed as glucuronide metabolite formation at 50 uM in presence of UDPGA after 60 mins by LC-ESI-MS analysis. Type of data set: ADME, microsome. Conditions: 1 h.
A short description of data set [14]: Drug metabolism in human liver cytosol assessed as sulfate conjugate formation at 50 uM in presence of UDPGA after 60 mins by LC-ESI-MS analysis. Type of data set: ADME, subcellular. To be noted: 1 h.
Data set [15] is described as follows: Drug metabolism in human fibroblast cells assessed as residual substrate levels at 50 uM up to 120 mins by HPLC-UV analysis. Type of data set: ADME, cell-based. Conditions: read-out: Stability.
The subject of data set [16] is Mus musculus. Kind of data set: Toxicity in C57BL/6 mouse assessed as change in body temperature at 3 mg/kg, iv after 120 mins. The format is organism-based. Conditions: in vivo, 2 h.

The term half-life denotes the time needed for the level to fall by half in the phase considered. As usually defined, the EC50 is the concentration giving half of the maximal effect.

T1 sequence (Q8NER1 whole entry): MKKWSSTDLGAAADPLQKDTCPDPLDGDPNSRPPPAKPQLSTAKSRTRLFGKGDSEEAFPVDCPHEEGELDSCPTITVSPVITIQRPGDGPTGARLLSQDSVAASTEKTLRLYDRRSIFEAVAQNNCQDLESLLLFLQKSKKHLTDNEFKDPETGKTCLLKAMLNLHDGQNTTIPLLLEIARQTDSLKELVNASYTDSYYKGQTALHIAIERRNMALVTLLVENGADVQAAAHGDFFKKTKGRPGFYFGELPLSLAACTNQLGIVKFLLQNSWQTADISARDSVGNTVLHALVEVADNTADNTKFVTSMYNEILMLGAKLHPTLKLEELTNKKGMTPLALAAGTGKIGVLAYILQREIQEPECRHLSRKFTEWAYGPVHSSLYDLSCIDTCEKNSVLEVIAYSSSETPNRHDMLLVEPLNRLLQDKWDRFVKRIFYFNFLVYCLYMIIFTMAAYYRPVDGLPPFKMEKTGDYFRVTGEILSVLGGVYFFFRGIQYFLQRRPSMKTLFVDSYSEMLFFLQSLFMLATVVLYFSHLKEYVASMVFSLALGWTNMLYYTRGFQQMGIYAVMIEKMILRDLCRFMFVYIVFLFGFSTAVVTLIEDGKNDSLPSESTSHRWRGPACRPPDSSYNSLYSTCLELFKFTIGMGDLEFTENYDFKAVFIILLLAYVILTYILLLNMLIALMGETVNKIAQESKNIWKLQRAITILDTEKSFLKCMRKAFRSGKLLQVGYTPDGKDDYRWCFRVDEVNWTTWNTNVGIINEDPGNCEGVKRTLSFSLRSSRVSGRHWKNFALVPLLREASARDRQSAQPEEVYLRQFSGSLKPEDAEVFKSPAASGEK

For the compound `CCCCCCCCCCCC(=O)OCC(=O)NCc1ccc(O)c(OC)c1`, the Activity in [1] is 65.1%. Besides, the Drug metabolism entry in data set [2], in data set [9], in [13] and in data set [14] was “Metabolite_Notdetected” throughout. Also, the half-life at 50 µM in [3] came to 18.6 min; in [10], 14.9 min. Also, the EC50 in data set [4] worked out at 370 nM. In addition, in [5], the remaining at 1 h, 50 µM turned out to be 0%. Besides, the remaining at 2 h, 50 µM was determined as 22.2% in data set [6] and 19.5% in data set [15]. In addition, the K in data set [7] turned out to be 0.0376 min⁻¹; in data set [12], 0.0465 min⁻¹. Besides, the remaining at 4 h, 25 µM in data set [8] turned out to be 84.5%. In data set [11], the remaining at 20 min, 100 µM was determined as 89.6%.

As for `CC(C)(C)c1ccc(NC(=O)N2CCN(c3ncccc3Cl)CC2)cc1`, the Activity entry in data set [16] is given as “Toxic”.
